Tested on: not listed separately
Assay: Half-life values were derived from the decay rate constant (k) by fitting the concentration and time values to the exponential decay function at pH 7
Type: ADME
How it was run: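 Compounds at 20 μM in 25 mM K2PO4 buffer, pH 7, room temperature; aliquots taken over time and quantified by C18 reverse-phase HPLC (UV 250 nm, external calibration). t1/2 = ln(2)/k, with k from fitting concentration vs time to C = C0e^(-kt).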

| half-life [h] | SMILES |
| --- | --- |
| 128 | COC(=O)[C@@H]1CCCN1C(=O)OC[n+]1cccc([C@H]2SCc3c(C(=O)c4cn(C(=O)N(C)C)c5cc(-c6ccc(F)cc6)ccc45)ccn32)c1.[Cl-] |
| 8.5 | CN(C)C(=O)n1cc(C(=O)c2ccn3c2CS[C@@H]3c2ccc[n+](COC(=O)c3ccccc3)c2)c2ccc(-c3ccc(F)cc3)cc21.[Cl-] |
| 17.6 | CC(OC(=O)C(C)(C)C)[n+]1cccc([C@H]2SCc3c(C(=O)c4cn(C(=O)N(C)C)c5cc(-c6ccc(F)cc6)ccc45)ccn32)c1.[Cl-] (stereo not given in full) |
| > 167 | CN(C)C(=O)OC[n+]1cccc([C@H]2SCc3c(C(=O)c4cn(C(=O)N(C)C)c5cc(-c6ccc(F)cc6)ccc45)ccn32)c1.[Cl-] |
| 45.3 | CN(C)C(=O)n1cc(C(=O)c2ccn3c2CS[C@@H]3c2ccc[n+](COC(=O)C(C)(C)C)c2)c2ccc(-c3ccc(F)cc3)cc21.[Cl-] |
| 9 | CC(=O)OC[n+]1cccc([C@H]2SCc3c(C(=O)c4cn(C(=O)N(C)C)c5cc(-c6ccc(F)cc6)ccc45)ccn32)c1.[Cl-] |
| 4.1 | Cc1oc(=O)oc1C[n+]1cccc([C@H]2SCc3c(C(=O)c4cn(C(=O)N(C)C)c5cc(-c6ccc(F)cc6)ccc45)ccn32)c1.[Cl-] |
| 1.6 | COC(=O)OC[n+]1cccc([C@H]2SCc3c(C(=O)c4cn(C(=O)N(C)C)c5cc(-c6ccc(F)cc6)ccc45)ccn32)c1.[Cl-] |

Tested on: Rattus norvegicus
Assay: In vivo potency for inhibition of LPS-induced hypotension in rat by intra arterial (i.a.) administration
Type: functional
How it was run: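 Rats recovered ≥1 h after surgery; baseline arterial pressure normalized to 100 mmHg. Compound given intraarterially in DMSO/PEG 400/45% hydroxypropyl-β-cyclodextrin/0.9% saline (2.5:20:30:47.5) 15 min before an i.a. bolus of E. coli LPS 0111:B4, 25 mg/kg in PBS pH 7.4. Pressure read every 1 min. Percent inhibition from area under the pressure–time curve versus vehicle.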

| SMILES | ED50 [mg/kg] |
| --- | --- |
| CN(C)C(=O)n1cc(C(=O)c2ccn3c2CS[C@@H]3c2cccnc2)c2ccc(-c3ccc(F)cc3)cc21 | 0.01 |

Tested on: not listed separately
Assay: The rate of hydrolytic cleavage in plasma was assessed by incubating compounds (30 uM) at 37 degrees Celsius with human plasma adjusted to pH 7
Type: ADME
How it was run: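 Human plasma brought to pH 7 with K2PO4 (50 mM final), compounds at 30 μM, 37 °C. Timed aliquots quenched with 2 volumes acidified acetonitrile and centrifuged. Supernatant quantified by reverse-phase HPLC at 250 nm. t1/2 from single-exponential decay fit, t1/2 = ln(2)/k.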

| half-life at 30 µM [h] | SMILES |
| --- | --- |
| 2.67 | COC(=O)[C@@H]1CCCN1C(=O)OC[n+]1cccc([C@H]2SCc3c(C(=O)c4cn(C(=O)N(C)C)c5cc(-c6ccc(F)cc6)ccc45)ccn32)c1.[Cl-] |
| 0.0167 | CN(C)C(=O)n1cc(C(=O)c2ccn3c2CS[C@@H]3c2ccc[n+](COC(=O)c3ccccc3)c2)c2ccc(-c3ccc(F)cc3)cc21.[Cl-] |
| 0.518 | CC(OC(=O)C(C)(C)C)[n+]1cccc([C@H]2SCc3c(C(=O)c4cn(C(=O)N(C)C)c5cc(-c6ccc(F)cc6)ccc45)ccn32)c1.[Cl-] (stereo not given in full) |
| > 10 | CN(C)C(=O)OC[n+]1cccc([C@H]2SCc3c(C(=O)c4cn(C(=O)N(C)C)c5cc(-c6ccc(F)cc6)ccc45)ccn32)c1.[Cl-] |
| 0.347 | CN(C)C(=O)n1cc(C(=O)c2ccn3c2CS[C@@H]3c2ccc[n+](COC(=O)C(C)(C)C)c2)c2ccc(-c3ccc(F)cc3)cc21.[Cl-] |
| 0.0433 | CC(=O)OC[n+]1cccc([C@H]2SCc3c(C(=O)c4cn(C(=O)N(C)C)c5cc(-c6ccc(F)cc6)ccc45)ccn32)c1.[Cl-] |
| 0.0467 | Cc1oc(=O)oc1C[n+]1cccc([C@H]2SCc3c(C(=O)c4cn(C(=O)N(C)C)c5cc(-c6ccc(F)cc6)ccc45)ccn32)c1.[Cl-] |
| 0.0167 | COC(=O)OC[n+]1cccc([C@H]2SCc3c(C(=O)c4cn(C(=O)N(C)C)c5cc(-c6ccc(F)cc6)ccc45)ccn32)c1.[Cl-] |

Species on record: Oryctolagus cuniculus
Assay: Inhibitory activity was determined in PAF-induced serotonin release from rabbit platelets
Type: functional

| SMILES | Kb [nM] |
| --- | --- |
| CN(C)C(=O)n1cc(C(=O)c2ccn3c2CS[C@@H]3c2cccnc2)c2ccc(-c3ccc(F)cc3)cc21 | 1.1 |

Tested on: Rattus norvegicus
Assay: In vivo potency for inhibition of PAF-induced cutaneous vascular permeability in rat by intravenous administration
Type: functional

| SMILES | ED50 [mg/kg] |
| --- | --- |
| CN(C)C(=O)n1cc(C(=O)c2ccn3c2CS[C@@H]3c2cccnc2)c2ccc(-c3ccc(F)cc3)cc21 | 0.006 |

Tested on: Rattus norvegicus
Assay: In vivo potency for complete inhibition of LPS-induced intestinal damage in rat by intravenous administration
Type: functional
How it was run: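 Sprague–Dawley rats, 200–225 g. Compound or vehicle (25 mM sodium acetate, pH 4) given i.v. via tail vein, then LPS 25 mg/kg 30 min later. Rats killed 30 min after LPS; luminal rinse of a 15 cm intestinal segment from the duodenum assayed for hemoglobin by hemoglobinometer against standards.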

| SMILES | Dose [mg/kg] |
| --- | --- |
| CN(C)C(=O)n1cc(C(=O)c2ccn3c2CS[C@@H]3c2cccnc2)c2ccc(-c3ccc(F)cc3)cc21 | 0.1 |

From ChEMBL document CHEMBL1127694, “N-(acyloxyalkyl)pyridinium salts as soluble prodrugs of a potent platelet activating factor antagonist” (J Med Chem, 1994)
